In brackets after ≈: the same amount, converted by molar mass. Several values for one entry are separate records, joined by “and”; a condition that tells them apart may be missing. Equal entries are not always repeated.
Tests used:
MRSA ATCC 33591 [1] = experiment: In vitro resistance development, serial passage study; format: cell-based, Staphylococcus aureus; conditions: cation-adjusted MHB, ratio of MIC after passage to MIC before first passage
[2] = tested on: murine red blood cells (RBCs); experiment: Hemolytic activity; format: cell-based; conditions: 1 h
Method in brief: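 Fresh murine RBCs washed twice in 35 mM PBS (150 mM NaCl, pH 7.4) and suspended at 4% (v/v). Mixed 1:1 with 2-fold serial dilutions of test compound in PBS and held 1 h at 37 °C. After centrifugation, supernatant diluted in PBS and hemoglobin read at 414 nm. Lysis % scaled between PBS and 0.1% Triton X-100 (100%). Duplicate wells, two days.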

MSSA ATCC 29213 [3] = experiment: MIC, broth microdilution; format: cell-based, Staphylococcus aureus
Method in brief: (§1)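 Broth microdilution: mid-log cells washed, suspended in cation-adjusted MHB or TSB (0.25% glucose, 0.5% NaCl), and adjusted to 10^8 CFU/mL (OD600 0.5). Added to 2-fold serial dilutions of test compound in 0.2% BSA/0.01% acetic acid, final about 2–5 × 10^5 CFU/mL in polypropylene wells. Incubated 16–18 h at 37 °C, 180 rpm; A600 read. MIC = lowest concentration fully inhibiting growth. Duplicates on at least two days.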

MRSA ATCC 33591 [4] = experiment: MIC, broth microdilution; format: cell-based, Staphylococcus aureus
Method in brief: as §1

S. aureus cells = experiment: MIC of palmitic acid, preliminary studies; format: cell-based; conditions: Staphylococcus aureus
S. aureus biofilm = experiment: Inhibition of biofilm formation, both strains pooled; format: cell-based, Staphylococcus aureus; conditions: identical conditions, 24 h, TSB, MSSA and MRSA
Method in brief: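 Overnight S. aureus diluted to 10^5 CFU/mL in TSB (0.25% glucose, 0.5% NaCl). Biofilms grown 24 h at 37 °C in polystyrene wells with 20 μM test compound. Biomass by crystal violet after two PBS washes, read at 570 nm. Metabolic activity by resazurin: plate sonicated 5 min at 40 kHz, 30 min dark at room temperature, ex 550/em 590 nm. Viable cells by scraping into PBS, sonicating, plating and counting after 16–18 h at 37 °C.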

[5] = tested on: MSSA ATCC 29213 and MRSA ATCC 33591; experiment: Killing kinetics of stationary phase cells in TSB medium, both strains pooled; format: cell-based, Staphylococcus aureus; conditions: 10 × MIC, 10^7 CFU/mL
Method in brief: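 Adjusted to 10^7 CFU/mL (OD600 0.05) in the same medium and incubated at 37 °C with test compound at 30, 40 or 50 μM; vancomycin included as comparator. Aliquots taken at 15 and 30 min, 1, 2, 3 and 24 h, serially diluted and drop-plated; colonies counted after 16–18 h. Three independent runs.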

MSSA ATCC 29213 [6] = experiment: Killing of stationary phase cells in PBS, colony count; format: cell-based, Staphylococcus aureus; conditions: 2 h, 10^5 CFU/mL stationary phase cells
Method in brief: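 Stationary-phase cells washed once and resuspended in 10 mM PBS (150 mM NaCl, pH 7.4). Adjusted to about 10^8 CFU/mL (OD600 0.5), then diluted 10-fold serially to 10^5 CFU/mL. Exposed to test compound for 2 h at 37 °C, 180 rpm; aliquots diluted, plated and counted after overnight incubation at 37 °C. Bactericidal defined as >3 log reduction versus untreated control.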

[7] = tested on: 3T3 murine fibroblast cells; experiment: Cytotoxicity, MTT assay; format: cell-based; conditions: 2% Triton X-100, positive control
Method in brief: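 3T3 murine fibroblasts seeded at 0.2 × 10^5 cells/well in DMEM with 10% FBS for 24 h to about 75% confluence. Exposed to 20 or 50 μM test compound in serum-free DMEM for 2 h at 37 °C, 5% CO2. Washed, then 0.1 mg/mL MTT for 2 h in the dark; formazan dissolved in DMSO and read at 570 nm. Survival % = OD570 sample/untreated × 100. Two independent runs in duplicate.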

[8] = tested on: stationary phase S. aureus cells; experiment: SEM and TEM of stationary phase cells; format: cell-based, Staphylococcus aureus; conditions: 20 μg/mL, positive control
[9] = Staphylococcus aureus, ATCC29213|MSSA
[10] = tryptic soy broth (0.25% glucose, 0.5% NaCl)
[11] = Staphylococcus aureus, ATCC33591|MRSA

`O=C(O)c1cn(C2CC2)c2cc(N3CCNCC3)c(F)cc2c1=O` [ciprofloxacin] was tested, and the “increase in MIC after 18 serial passages at sub-MIC concentrations” value (MRSA ATCC 33591 [1]) was 66 fold.
For `CC[C@H](C)[C@H](NC(=O)CN)C(=O)NCC(=O)N[C@@H](C)C(=O)N[C@H](C(=O)N[C@@H](CC(C)C)C(=O)N[C@@H](CCCCN)C(=O)N[C@H](C(=O)N[C@@H](CC(C)C)C(=O)N[C@H](C(=O)N[C@H](C(=O)NCC(=O)N[C@@H](CC(C)C)C(=O)N1CCC[C@H]1C(=O)N[C@@H](C)C(=O)N[C@@H](CC(C)C)C(=O)N[C@H](C(=O)N[C@@H](CO)C(=O)N[C@@H](Cc1c[nH]c2ccccc12)C(=O)N[C@H](C(=O)N[C@@H](CCCCN)C(=O)N[C@@H](CCCNC(=N)N)C(=O)N[C@@H](CCCCN)C(=O)N[C@@H](CCCNC(=N)N)C(=O)N[C@@H](CCC(N)=O)C(=O)N[C@@H](CCC(N)=O)C(N)=O)[C@@H](C)CC)[C@@H](C)CC)[C@@H](C)O)[C@@H](C)O)C(C)C)C(C)C` [melittin], the “HC50 (concentration that causes lysis of 50% of the RBCs)” value [2] was no more than 3.9 µM.
With `Cc1onc(-c2ccccc2)c1C(=O)N[C@@H]1C(=O)N2[C@@H]1SC(C)(C)[C@@H]2C(=O)O` [oxacillin] the MIC (MSSA ATCC 29213 [3]; [9]) was < 0.8 µM and < 0.35 µg/mL, the MIC (MSSA ATCC 29213 [3]; [10]) was < 0.8 μM and < 0.35 μg/mL and the MIC (MRSA ATCC 33591 [4]; [11]) was 134 µM to 268 µM and 56.8 µg/mL to 114 µg/mL. The MIC (MRSA ATCC 33591 [4]; [10]) was 134.1–268.3 μM and 56.8–113.6 μg/mL.
Work on `CCCCCCCCCCCCCCCC(=O)O` [palmitic acid] yielded an MIC (S. aureus cells) greater than 50 µM.
`CN[C@H](CC(C)C)C(=O)N[C@H]1C(=O)N[C@@H](CC(N)=O)C(=O)N[C@H]2C(=O)N[C@H]3C(=O)N[C@H](C(=O)N[C@H](C(=O)O)c4cc(O)cc(O)c4-c4cc3ccc4O)[C@H](O)c3ccc(c(Cl)c3)Oc3cc2cc(c3O[C@@H]2O[C@H](CO)[C@@H](O)[C@H](O)[C@H]2O[C@H]2C[C@](C)(N)[C@H](O)[C@H](C)O2)Oc2ccc(cc2Cl)[C@H]1O` [vancomycin] was tested, and the “increase in MIC after 18 serial passages at sub-MIC concentrations” value (MRSA ATCC 33591 [1]) was 8 fold, the “log reduction in the viable cell count of the biofilm” value (S. aureus biofilm) was no less than 4.8 log and the “reduction of biofilm biomass (crystal violet)” value (S. aureus biofilm) was no less than 98.32 ± 0.95%. The “reduction of metabolic activity in the biofilm (resazurin)” value (S. aureus biofilm) was 100%, the “log reduction in the cell count” value ([5]; 24 h, range over MSSA and MRSA) was 3.4–4.4 log and the cell viability ([5]; up to 3 h) was “did not affect the cell viability”. It also gave an MIC (MSSA ATCC 29213 [3]; [9]) of 0.48 µM (≈ 0.696 µg/mL), an MIC (MSSA ATCC 29213 [3]; [10]) of 0.48 µM (≈ 0.696 µg/mL) and an MIC (MRSA ATCC 33591 [4]; [11]) of 0.48 to 0.96 µM (≈ 0.696 to 1.39 µg/mL). For the same compound, the MIC (MRSA ATCC 33591 [4]; [10]) was 0.48−0.96 μM.
With “Ac-H^6-F^7-R^8-W^9-G^10-K^11-P^12-V^13-NH2 [α-MSH(6-13)]” the “log reduction in viable cell count” value (MSSA ATCC 29213 [6]; 20 μM) was roughly 2 log and the “log reduction in viable cell count” value (MSSA ATCC 29213 [6]; 50 μM) was roughly 2 log.
In the case of Ac-K^11-P^12-V^13-NH2 [α-MSH(11-13)], the “log reduction in viable cell count” value (MSSA ATCC 29213 [6]; 150 μM) is reported as 0.7 log.
For Triton X-100, the “reduction in survival of the cells relative to untreated growth control” value [7] was 52.8%.
For gramicidin D, the “bacterial morphology and surface integrity in SEM and TEM” value [8] was “presence of cell debris, dents on the surface, and loss in shape of the cells”.

— article PMC7658953 (ACS Omega, 2020)
